Source: PubChem (several laboratories)
This is a sample that favours compounds with a hit; in the whole collection about 2.2% have one here.
Wee1 stabilizer – inhibitors of human Wee1 degradation | HeLa Luc-Wee1K328M stability, luciferase luminescence; 100% = proteasome inhibitor MG132 effect | actives 1.2% (n = 220,000) | reporter increase, % at 5 µM;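 active = activation above the mean of all tested compounds plus 3 SD, set per screening run, cut at about 8.8% in these data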;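 note: cells exposed to compound for 20 h before luminescence read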
RBBP9 inh – inhibitors of human serine hydrolase RBBP9. inhibition, % at 7.94 µM. AID 1515. O75884. recombinant RBBP9, FP-Rh probe fluorescence polarization. actives 0.2% (n = 220,000);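 active = inhibition above the campaign mean of all tested compounds plus 3 SD, cut at about 14% in these data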
Target sequence (O75884 whole entry, looked up): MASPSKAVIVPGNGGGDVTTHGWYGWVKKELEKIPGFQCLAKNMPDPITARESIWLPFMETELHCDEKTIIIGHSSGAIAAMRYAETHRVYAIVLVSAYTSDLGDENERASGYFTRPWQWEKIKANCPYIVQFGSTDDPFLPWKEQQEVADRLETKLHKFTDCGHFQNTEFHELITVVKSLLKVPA
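Material: RBBP9 protein. Amount: RBBP9 at 2.5 µM in dispensed solution, before mixing. Schedule: 30 min then 45 min, 25 °C. Medium: Tris buffer pH 8.0, NaCl, Pluronic. Measured by: fluorescence polarization. Measure: percent inhibition from mP, scaled between DMSO and no-protein wells. Replication: one well per compound.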
INS promoter inh – TRM-6 insulin promoter activity inhibition. TRM-6 cells, insulin promoter-eGFP reporter, imaging; reporter expression induced with tamoxifen. inhibition, % at 2 µM. actives 0.9% (n = 130,000). AID 1273;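 active = inhibition above the mean plus 3 SD, with well images judged a real hit on visual review, cut at about 60% in these data, passing the limit was not always enough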
Mdm2 ligase inh – Mdm2 E3 ligase (human) inhibition | signal enhancement, % at 5 µM | cell-based MDM2 ubiquitination luciferase reporter, 2 h; 0 = plate control, 100 = twice control, blank-subtracted | Q00987 | actives 0.11% (n = 210,000);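 active = signal enhancement of 30% or more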;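 note: luminescence tracks abundance of the self-degrading MDM2-luciferase fusion protein; higher signal means inhibition of MDM2 E3 ligase activity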
Target sequence (Q00987 whole entry, looked up, the tested form may be a part): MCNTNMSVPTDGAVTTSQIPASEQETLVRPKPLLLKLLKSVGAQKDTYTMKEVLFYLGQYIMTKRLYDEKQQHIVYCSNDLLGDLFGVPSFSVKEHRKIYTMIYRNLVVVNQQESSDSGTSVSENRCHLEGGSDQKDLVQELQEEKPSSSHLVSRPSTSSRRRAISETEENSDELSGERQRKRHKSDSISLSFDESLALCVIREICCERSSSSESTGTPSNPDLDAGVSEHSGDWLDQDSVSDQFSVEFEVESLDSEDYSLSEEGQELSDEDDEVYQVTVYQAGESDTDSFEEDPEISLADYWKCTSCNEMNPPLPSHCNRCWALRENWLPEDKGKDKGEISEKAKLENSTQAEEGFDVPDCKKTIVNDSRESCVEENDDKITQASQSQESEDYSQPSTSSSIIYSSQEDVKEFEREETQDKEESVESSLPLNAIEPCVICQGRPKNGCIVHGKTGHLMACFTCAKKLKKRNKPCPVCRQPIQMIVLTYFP
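test system = mammalian cells stably expressing self-ubiquitinating, self-degrading MDM2 E3–luciferase fusion | quantity = 2000 cells/well | incubation = cell settling 4 h, compound treatment 2 h, both 37 °C | signal = luminescence with SteadyLite reagent, 15 min at room temperature | evaluation = % enhancement relative to plate controls after blank subtraction | benchmarks = plate controls and plate blanks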
Insulin prom up – MIN6 insulin promoter up-regulation | MIN6 insulin promoter-GFP reporter, high-content imaging; active compounds read high | AID 1625 | z-score at 5 µM | actives 0.3% (n = 190,000);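 active = z-score above 3 at 5 µM with at least 500 cells counted in the well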
Hsp70 activator – Hsp70 transcriptional activation, primary screen | HeLa Hsp70 promoter luciferase reporter, luminescence; scaled: vehicle 0, proteasome-inhibitor control 100% | activation, % at 10 µM | actives 0.04% (n = 200,000) | AID 1203;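 active = activation above the mean across all tested compounds plus 3 SD, cutoff set per campaign, cut at about 5.5% in these data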
Wee1 degr conf – confirmation of human Wee1 degradation inhibitors. AID 1410. HeLa Luc-Wee1K328M degradation, luminescence; vehicle 0%, proteasome-blocked wells 100%. activation, % at 5 µM. actives 4% (n = 1,100). shares compounds with Wee1 stabilizer; in the data active = activation above about 8.9%
Numbers stand for hits; i = inactive; nt = no result shown.

SMILES	Wee1 stabilizer	RBBP9 inh	INS promoter inh	Mdm2 ligase inh	Insulin prom up	Hsp70 activator	Wee1 degr conf
COc1ccc(N(CC(O)Cn2nnc3ccccc32)S(=O)(=O)c2ccc(C)cc2)cc1 (stereo not given)	i	i	i	i	i	i	nt
Cn1ccnc1SCC(=O)Nc1nc2ccccc2s1	13.6	i	nt	i	i	i	i
NCCOc1ccccc1OCCN	12	i	nt	i	i	i	i
Cn1c(SCC2CCCO2)nnc1-c1ccc([N+](=O)[O-])cc1 (stereo not given)	13.3	i	i	i	i	i	i
CC1CCc2nc(NC(=O)C3CC3)sc2C1 (stereo not given)	i	i	i	i	i	i	nt
CCOCCCNC(=O)CNC(=S)N(Cc1ccccc1F)C1CCCCC1	i	i	i	i	i	i	nt
c1ccc2c(-c3c[nH]c4ccccc34)c3ccccc3nc2c1	12.2	i	i	i	i	i	i
O=C(NCc1ccco1)Nc1cccc([N+](=O)[O-])c1	i	i	nt	nt	i	nt	nt
CC(C)(C)NC(=O)/C(=C/c1ccccc1F)NC(=O)c1ccc([N+](=O)[O-])cc1	15	i	i	i	i	i	i
Cc1nc2cc3ccccc3cc2n1C	i	i	i	i	i	i	nt
CC(NC(=O)COC(=O)C1CSC2(C)CCC(=O)N12)C12CC3CC(CC(C3)C1)C2 (stereo not given)	12.2	i	nt	i	i	i	i
Nc1ccccc1C(=O)N/N=C1/C2CN3CCN(C2)CC1(Cc1ccccc1)C3	12.7	i	i	i	i	i	i
COc1ccc(NC(=O)c2onc(C)c2Cl)cc1	17	i	nt	i	i	nt	i
CN(C[C@@H](CC1CCCCC1)N(C[C@H](Cc1ccccc1)N(CCc1ccccc1)N=O)N=O)N=O	i	i	nt	nt	i	i	nt
O=C(Nc1cccc(S(=O)(=O)N2CCCCC2)c1)Nc1ccc(Cl)cc1Cl	i	i	i	nt	i	i	nt
Cc1ccc(C(=O)CC(C(=O)O)P(=O)(c2ccccc2)c2ccccc2)cc1 (stereo not given)	14	i	i	i	nt	i	i
COc1cc(NC(=O)COC(=O)CNC(=O)c2ccc(Cl)cc2)c(C)cc1[N+](=O)[O-]	12	i	i	i	i	i	i
Clc1ccc(Cn2ncc3c(N4CCCC4)ncnc32)cc1	16.5	i	i	i	i	i	i
Cc1ccc(N(CC(O)CN2C(=O)NC(C)(C)C2=O)S(=O)(=O)c2ccc(C)cc2)cc1 (stereo not given)	13	i	nt	i	i	nt	i
Cc1ccc(CSCC(=O)N2CCOCC2)cc1	13.2	i	i	i	i	i	i
CC(/C=C/c1ccco1)=N\NC(=O)COc1ccc(C)c(C)c1	i	i	nt	i	i	i	nt
Cc1ccc(C(C)C)c(OC/C(O)=C(\C#N)c2nc3ccccc3[nH]2)c1	i	i	nt	i	i	nt	nt
COC(=O)c1cc(NC(=O)c2cc(-c3ccc(C(F)(F)F)cc3)oc2C(F)(F)F)ccc1N1CCOCC1	i	i	nt	i	i	nt	nt
Cc1cccc(CCNC(=O)COc2cc(=O)n(C)c3ccccc23)c1	11.4	i	i	i	i	i	i
C/C(=N\NC(=O)c1nc2ccccn2c1C)c1cccc([N+](=O)[O-])c1	i	i	nt	i	i	i	nt
SMILES	Wee1 stabilizer	RBBP9 inh	INS promoter inh	Mdm2 ligase inh	Insulin prom up	Hsp70 activator	Wee1 degr conf
CCOC(=O)N1CCC(NC(=O)C2CCN(S(=O)(=O)c3ccc4c(c3)oc(=O)n4C)CC2)CC1	i	i	i	i	i	i	nt
Cc1cc(C)nc(N2CCCC(C(=O)Nc3nnc(C)s3)C2)n1 (stereo not given)	i	i	nt	i	i	i	nt
O=C(O)C(C/C(=N/O)c1ccc(Br)cc1)P(=O)(c1ccccc1)c1ccccc1 (stereo not given)	i	i	nt	i	nt	nt	nt
Cc1ccc(N2CCN(C(=O)N3CCOCC3)CC2)cc1C	11.7	i	i	i	i	i	i
O=C(O)/C=C/C(=O)N(Cc1ccccc1)Cc1ccco1	i	i	nt	i	i	i	nt
O=C(CSc1nc2ccccc2c(=O)n1-c1ccc(F)cc1)Nc1ccc(Cl)c(S(=O)(=O)N2CCOCC2)c1	14.1	i	i	i	i	i	i
CC(C)C(O)(C#CCN1CCCCC1)c1ccccc1 (stereo not given)	12	i	i	i	i	i	i
CCOC(=O)C(=Cc1c[nH]c2ccc(S(=O)(=O)N(C)C)cc12)C(=O)OCC	12.0	i	nt	i	i	nt	i
COc1ccc(C(=O)CSc2nc(C(C)(C)C)nc3ccccc23)cc1	i	i	nt	i	i	i	nt
CCOc1ccc(N2C(=O)CC(Sc3nc(C)cc(C)n3)C2=O)cc1 (stereo not given)	i	i	nt	i	i	i	nt
COCCCNC(=S)NC(=O)c1ccc(C)cc1	i	i	i	i	i	i	nt
CC1=CCC2C(=O)N(c3ccccc3OC(=O)c3ccccc3F)C(=O)C2C1 (stereo not given)	i	i	i	i	i	i	nt
O=C(Nc1ccc(-c2cnco2)cc1)c1ccccc1	i	i	nt	i	i	nt	nt
CCOc1cc(-c2nc(-c3ccccc3OC)no2)cc(OCC)c1OCC	13.8	i	i	i	i	i	i
Cc1ccc(OCC(=O)N/N=C2/SCC(=O)N2Cc2ccccc2)cc1	i	i	i	i	i	i	nt
CCN(CC)c1ccc(/C=N/NC(=O)c2cnccn2)cc1	15	i	i	i	i	i	19
CN(Cc1ccccc1F)c1nc(-c2cccs2)nc2ccccc12	14	i	i	i	i	i	i
O=C(Nc1nc2c(s1)CCCC2)c1cc2n(n1)C(C(F)(F)F)CC(C1CC1)N2 (stereo not given)	15.4	i	nt	i	i	i	i
CCOc1ccc(NC2=NC(C(=O)NCc3ccccc3)CC(=O)N2)cc1 (stereo not given)	i	i	nt	i	i	i	nt
O=C(CCc1ccccn1)N1CCCC(CNS(=O)(=O)c2cccs2)C1 (stereo not given)	i	i	nt	i	i	i	nt
O=C(NC1CCCCC1)c1cc(Cl)ccc1[N+](=O)[O-]	16.3	i	i	i	i	i	i
CCN1c2ccccc2-c2nc3ccccc3n2C1c1cccnc1 (stereo not given)	i	i	i	i	i	i	nt
Cn1c(SCC(=O)NCC2CCCO2)nnc1-c1ccc(S(=O)(=O)N2CCCC2)cc1 (stereo not given)	i	i	i	i	i	i	nt
O=S(=O)(c1ccc(Cl)cc1Cl)n1ccc2cccnc21	12	i	i	i	i	i	i
CN(C)c1nc(N)nc(-c2nc3ccccc3s2)n1	12	i	i	i	nt	i	i
O=C(OCc1nnc(-c2ccccc2)o1)c1ccccc1	i	i	nt	i	i	i	nt
Cc1cc(C)nc(N2CCCC(C(=O)Nc3nc4ccc(S(C)(=O)=O)cc4s3)C2)n1 (stereo not given)	10.9	i	i	i	i	i	i
Cc1cc(-c2nnc(-c3cccc(Cl)c3)o2)no1	18.3	i	nt	i	i	nt	i
CN1CCN(c2oc(Cc3cccc4ccccc34)nc2C#N)CC1	13.0	i	nt	i	i	nt	i
